The source made the active and inactive calls. No cut-off for these calls is given here.
Columns and labels:
[1] = target: T1, Bifunctional purine biosynthesis protein ATIC (Homo sapiens, UniProt P31939); assay: In vitro inhibitory activity against Aminoimidazole carboxamide ribonucleotide transformylase
Procedure, shortened: (§1)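 The AICAR Tfase assay solution was pre-incubated with inhibitor (250 µM, or 25 µM where the line states) for 12 h at room temperature. The reaction was then started by adding AICAR, and enzyme inhibition was measured.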
Target sequence in this assay (P31939 whole entry): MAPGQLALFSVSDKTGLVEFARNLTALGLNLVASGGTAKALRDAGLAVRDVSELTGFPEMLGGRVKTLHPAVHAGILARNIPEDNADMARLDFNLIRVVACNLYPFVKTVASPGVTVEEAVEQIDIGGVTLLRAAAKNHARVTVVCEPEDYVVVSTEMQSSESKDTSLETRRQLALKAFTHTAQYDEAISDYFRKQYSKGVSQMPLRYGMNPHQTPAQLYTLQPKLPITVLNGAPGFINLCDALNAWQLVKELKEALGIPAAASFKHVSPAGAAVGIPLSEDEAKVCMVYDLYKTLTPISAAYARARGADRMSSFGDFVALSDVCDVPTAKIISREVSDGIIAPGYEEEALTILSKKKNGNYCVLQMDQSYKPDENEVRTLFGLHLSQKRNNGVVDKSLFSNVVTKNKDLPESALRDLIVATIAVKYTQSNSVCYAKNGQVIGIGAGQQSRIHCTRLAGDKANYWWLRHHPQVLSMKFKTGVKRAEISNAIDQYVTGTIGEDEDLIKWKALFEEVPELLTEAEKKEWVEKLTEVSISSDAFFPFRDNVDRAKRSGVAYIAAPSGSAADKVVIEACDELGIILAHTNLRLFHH

[2] = system: CCRF-CEM; assay: Cytotoxicity in the absence of thymidine and hypoxanthine against CCRF-CEM cell line; format: functional, cell-based; details: Homo sapiens
Procedure, shortened: (§2)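 CCRF-CEM cells were grown in purine- and pyrimidine-free medium, with thymidine and/or hypoxanthine added or omitted as each line specifies. The cytotoxic potency was reported as an IC50 (µM).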

[3] = target: T1, Bifunctional purine biosynthesis protein ATIC; assay: In vitro inhibitory activity against Aminoimidazole carboxamide ribonucleotide transformylase pre-incubated for 12 hr at 250 uM; Not active.; procedure, shortened: as §1
Target sequence in this assay (P31939 whole entry, looked up): as the sequence (P31939 whole entry) above

[4] = system: CCRF-CEM; assay: Cytotoxicity in the absence of hypoxanthine and presence of thymidine against CCRF-CEM cell line; format: functional, cell-based; details: Homo sapiens; procedure, shortened: as §2
[5] = target: T2, Trifunctional purine biosynthetic protein adenosine-3 (Homo sapiens) (UniProt P22102); assay: In vitro inhibitory activity against Glycinamide ribonucleotide transformylase (GAR Tfase) after 3 min at 250 uM; Not active
T2 sequence (whole entry): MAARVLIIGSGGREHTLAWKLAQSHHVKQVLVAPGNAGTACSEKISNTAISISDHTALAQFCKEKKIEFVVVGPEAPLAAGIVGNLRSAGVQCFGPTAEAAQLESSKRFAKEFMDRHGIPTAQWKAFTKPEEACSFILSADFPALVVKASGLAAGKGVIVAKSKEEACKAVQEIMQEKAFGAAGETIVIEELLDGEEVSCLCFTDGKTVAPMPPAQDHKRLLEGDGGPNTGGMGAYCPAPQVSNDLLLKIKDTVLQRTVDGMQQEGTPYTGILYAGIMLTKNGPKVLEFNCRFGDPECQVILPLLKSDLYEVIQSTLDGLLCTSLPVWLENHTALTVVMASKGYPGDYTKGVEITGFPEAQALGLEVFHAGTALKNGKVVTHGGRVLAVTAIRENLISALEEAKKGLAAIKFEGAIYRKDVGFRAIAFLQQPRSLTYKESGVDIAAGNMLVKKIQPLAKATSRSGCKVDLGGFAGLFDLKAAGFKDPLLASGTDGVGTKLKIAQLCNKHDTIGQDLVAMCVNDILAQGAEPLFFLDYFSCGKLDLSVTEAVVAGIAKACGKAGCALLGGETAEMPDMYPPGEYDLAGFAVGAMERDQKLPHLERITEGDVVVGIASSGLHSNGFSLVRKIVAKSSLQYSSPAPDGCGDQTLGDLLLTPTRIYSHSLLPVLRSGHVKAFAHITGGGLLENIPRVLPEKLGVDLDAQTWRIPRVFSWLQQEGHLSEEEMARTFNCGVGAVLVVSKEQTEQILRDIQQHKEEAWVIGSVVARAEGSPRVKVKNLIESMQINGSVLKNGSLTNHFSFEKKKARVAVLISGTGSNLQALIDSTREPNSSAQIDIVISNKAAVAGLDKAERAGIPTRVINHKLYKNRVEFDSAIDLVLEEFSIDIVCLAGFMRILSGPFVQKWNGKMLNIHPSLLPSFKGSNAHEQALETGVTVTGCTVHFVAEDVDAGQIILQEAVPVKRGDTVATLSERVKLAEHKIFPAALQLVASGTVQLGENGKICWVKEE

[6] = target: T2, Trifunctional purine biosynthetic protein adenosine-3 (Homo sapiens); assay: In vitro inhibitory activity against Glycinamide ribonucleotide transformylase (GAR Tfase) after 1 hr at 25 uM; […]
[7] = system: CCRF-CEM; assay: Cytotoxicity in the presence of thymidine and hypoxanthine against CCRF-CEM cell line; format: functional, cell-based; details: Homo sapiens; procedure, shortened: as §2
[8] = target: T2, Trifunctional purine biosynthetic protein adenosine-3 (Homo sapiens); assay: In vitro inhibitory activity against Glycinamide ribonucleotide transformylase (GAR Tfase) after 30 min at 250 uM; Not active
[9] = system: CCRF-CEM; assay: Cytotoxicity in the absence of thymidine and presence of hypoxanthine against CCRF-CEM cell line; format: functional, cell-based; details: Homo sapiens; procedure, shortened: as §2
[10] = target: T2, Trifunctional purine biosynthetic protein adenosine-3 (Homo sapiens); assay: In vitro inhibitory activity against Glycinamide ribonucleotide transformylase (GAR Tfase) following 3 min pre-incubation at 250 uM concentration
[11] = target: T2, Trifunctional purine biosynthetic protein adenosine-3 (Homo sapiens); assay: In vitro inhibitory activity against Glycinamide ribonucleotide transformylase (GAR Tfase+GAR) following 3 min pre-incubation at 250 uM concentration
[12] = target: T2, Trifunctional purine biosynthetic protein adenosine-3 (Homo sapiens); assay: In vitro inhibitory activity against Glycinamide ribonucleotide transformylase (GAR Tfase+GAR) pre-incubation of 6 hr at 250 uM concentration
[13] = target: T2, Trifunctional purine biosynthetic protein adenosine-3 (Homo sapiens); assay: In vitro inhibitory activity at 250 uM concentration against Glycinamide ribonucleotide transformylase (GAR Tfase) pre-incubation time (6 hr).
[14] = target: T1, Bifunctional purine biosynthesis protein ATIC; assay: In vitro inhibitory activity against Aminoimidazole carboxamide ribonucleotide transformylase pre-incubed for 12 hr at 250 uM; procedure, shortened: as §1
Target sequence in this assay (P31939 whole entry, looked up): as the sequence (P31939 whole entry) above

[15] = target: T2, Trifunctional purine biosynthetic protein adenosine-3 (Homo sapiens); assay: In vitro inhibitory activity against Glycinamide ribonucleotide transformylase (GAR Tfase+GAR) following 30 min pre-incubation at 250 uM concentration
[16] = target: T2, Trifunctional purine biosynthetic protein adenosine-3 (Homo sapiens); assay: In vitro inhibitory activity against Glycinamide ribonucleotide transformylase (GAR Tfase) after 6 hr at 250 uM; Not active
[17] = target: T2, Trifunctional purine biosynthetic protein adenosine-3 (Homo sapiens); assay: In vitro inhibitory activity against Glycinamide ribonucleotide transformylase (GAR Tfase) after 7 hr at 250 uM
[18] = target: T2, Trifunctional purine biosynthetic protein adenosine-3 (Homo sapiens); assay: In vitro inhibitory activity against Glycinamide ribonucleotide transformylase (GAR Tfase) after 30 min at 25 uM
[19] = target: T2, Trifunctional purine biosynthetic protein adenosine-3 (Homo sapiens); assay: In vitro inhibitory activity against Glycinamide ribonucleotide transformylase (GAR Tfase) after 1 hr at 25 uM
[20] = target: T2, Trifunctional purine biosynthetic protein adenosine-3 (Homo sapiens); assay: In vitro activity against Glycinamide ribonucleotide transformylase (GAR Tfase) after 3 min at 25 uM
[21] = target: T2, Trifunctional purine biosynthetic protein adenosine-3 (Homo sapiens); assay: In vitro activity against Glycinamide ribonucleotide transformylase (GAR Tfase) after 30 min at 25 uM
[22] = target: T2, Trifunctional purine biosynthetic protein adenosine-3 (Homo sapiens); assay: (§3) In vitro inhibitory activity against Glycinamide ribonucleotide transformylase (GAR Tfase) after 6 hr at 25 uM
[23] = target: T2, Trifunctional purine biosynthetic protein adenosine-3 (Homo sapiens); assay: In vitro inhibitory activity against Glycinamide ribonucleotide transformylase (GAR Tfase) after 3 min at 25 uM; […]
[24] = target: T2, Trifunctional purine biosynthetic protein adenosine-3 (Homo sapiens); assay: In vitro inhibitory activity against Glycinamide ribonucleotide transformylase (GAR Tfase) after 30 min at 25 uM; Not active
[25] = target: T2, Trifunctional purine biosynthetic protein adenosine-3 (Homo sapiens); assay: as §3; remark: listed apart in the source
[26] = target: T2, Trifunctional purine biosynthetic protein adenosine-3 (Homo sapiens); assay: In vitro inhibitory activity against Glycinamide ribonucleotide transformylase (GAR Tfase) after 3 min at 25 uM

Structure (SMILES) | IC50 [2] | inhibition [3] | IC50 [4] | IC50 [7] | IC50 [9] | inhibition [10] | inhibition [11] | inhibition [12] | inhibition [13] | inhibition [14] | inhibition [15] | further results
Nc1nc(O)c2cc(CN(Cc3ccc(F)c([N+](=O)[O-])c3)c3ccc(C(=O)NC(CCC(=O)O)C(=O)O)cc3)ccc2n1 (configuration not stated) | – | – | – | – | – | – | – | – | – | – | – | Ki [1]: 17 µM
Nc1nc(N)c(CCNc2cc(F)c(F)cc2[N+](=O)[O-])c(O)n1 | 55 µM | inactive | 43 µM | 58 µM | 37 µM | – | – | – | – | – | – | inhibition [5]: inactive; inhibition [6]: inactive; inhibition [8]: inactive
COC(=O)c1ccc(CN(CCc2c(N)nc(N)nc2O)c2ccc([N+](=O)[O-])c(F)c2F)cc1 | 48 µM | – | 61 µM | 67 µM | 36 µM | 68% | 79% | 67% | 30% | 73% | 85% | –
Nc1nc(N)c(CCCNc2cc(F)cc(F)c2[N+](=O)[O-])c(O)n1 | 97 µM | inactive | 97 µM | 94 µM | 97 µM | 80% | – | – | 53% | – | – | inhibition [16]: inactive; inhibition [5]: inactive; inhibition [8]: inactive
Nc1nc(N)c(CCCNc2cc(F)ccc2[N+](=O)[O-])c(O)n1 | > 100 µM | inactive | > 100 µM | > 100 µM | > 100 µM | 86% | – | – | – | – | – | inhibition [16]: inactive; inhibition [5]: inactive; inhibition [8]: inactive; inhibition [17]: 64%
COC(=O)c1ccc(CN(CCc2c(N)nc(N)nc2O)c2cc(F)ccc2[N+](=O)[O-])cc1 | 72 µM | – | 66 µM | 72 µM | 72 µM | 78% | 81% | 47% | 12% | 94% | 62% | –
Nc1nc2c(c(=O)[nH]1)C[C@@H](CCc1ccc(C(=O)N[C@@H](CCC(=O)O)C(=O)O)cc1)CN2 [LOMETREXOL] | 0.13 µM | – | 0.07 µM | > 100 µM | > 100 µM | – | – | – | – | – | – | –
COC(=O)c1ccc(CN(CCCc2c(N)nc(N)nc2O)c2cc(F)ccc2[N+](=O)[O-])cc1 | 45 µM | inactive | 43 µM | 30 µM | 55 µM | 70% | 75% | 8% | 0% | – | 44% | –
COC(=O)c1ccc(CN(CCCc2c(N)nc(N)nc2O)c2cc(F)c([N+](=O)[O-])cc2[N+](=O)[O-])cc1 | 2.5 µM | – | 3.9 µM | 3.5 µM | 4.3 µM | 46% | 64% | 0% | 0% | 77% | 22% | inhibition [18]: 83%; inhibition [19]: 2%; % control activity remaining [20]: 83%; % control activity remaining [21]: 77%; % control activity remaining [22]: 65%; inhibition [23]: inactive
COC(=O)c1ccc(CN(CCCc2c(N)nc(N)nc2O)c2cc(F)c(F)cc2[N+](=O)[O-])cc1 | 59 µM | – | 55 µM | 53 µM | 66 µM | 44% | 68% | 14% | 0% | 94% | 54% | –
COC(=O)c1ccc(CN(CCc2c(N)nc(N)nc2O)c2cc(F)cc(F)c2[N+](=O)[O-])cc1 | > 100 µM | inactive | 91 µM | > 100 µM | > 100 µM | 16% | 32% | 30% | 0% | – | 29% | –
COC(=O)c1ccc(CN(CCc2c(N)nc(N)nc2O)c2cc(F)c([N+](=O)[O-])cc2[N+](=O)[O-])cc1 | 1.3 µM | – | 1.9 µM | 1.1 µM | 1.7 µM | 47% | 66% | 27% | 2% | 75% | 54% | –
COC(=O)c1ccc(CN(CCCc2c(N)nc(N)nc2O)c2cc(F)cc(F)c2[N+](=O)[O-])cc1 | > 100 µM | inactive | > 100 µM | > 100 µM | > 100 µM | 6% | 25% | 6% | 0% | – | 12% | inhibition [24]: inactive; inhibition [19]: 39%; inhibition ([19]; in the assay text read “after 6 hr” for “after 1 hr”): 84%; % control activity remaining [20]: 78%; % control activity remaining [21]: 76%; inhibition [23]: inactive
Nc1nc(N)c(CCCNc2cc(F)c(F)cc2[N+](=O)[O-])c(O)n1 | 97 µM | – | > 100 µM | 97 µM | 97 µM | 87% | – | – | 63% | 98% | – | inhibition [16]: inactive; inhibition [5]: inactive; inhibition [8]: inactive
COC(=O)c1ccc(CN(CCCc2c(N)nc(N)nc2O)c2ccc([N+](=O)[O-])c(F)c2F)cc1 | 41 µM | – | 45 µM | 45 µM | 55 µM | 61% | 82% | 75% | 41% | 96% | 78% | –
Nc1nc2ccc(CN(Cc3ccc([N+](=O)[O-])c(F)c3)c3ccc(C(=O)NC(CCC(=O)O)C(=O)O)cc3)cc2c(=O)[nH]1 (configuration not stated) | – | – | – | – | – | – | – | – | – | – | – | Ki [1]: 52 µM
COC(=O)c1ccc(CN(CCc2c(N)nc(N)nc2O)c2cc(F)c(F)cc2[N+](=O)[O-])cc1 | 12 µM | inactive | 13 µM | 11 µM | 11 µM | 17% | 35% | 22% | 2% | – | 31% | –
Nc1nc(N)c(CCCNc2cc(F)c([N+](=O)[O-])cc2[N+](=O)[O-])c(O)n1 | 1 µM | – | 1.1 µM | 1.2 µM | 1 µM | 76% | 100% | 2% | 39% | 64% | 75% | inhibition [24]: inactive; inhibition [25]: 58%; inhibition [18]: 71%; inhibition [22]: 56%; inhibition [26]: 76%; inhibition [23]: inactive

— ChEMBL document CHEMBL1133492, “Design, synthesis, and biological evaluation of fluoronitrophenyl substituted folate analogues as potential inhibitors of GAR transformylase and AICAR transformylase” (Bioorg Med Chem Lett, 2000)
